Screening data as filed in PubChem BioAssay.
Only some compounds are listed: those with a hit (about 1.1% of all), similar ones and a draw of the others.
T cell modulator: modulators of CD8 T cell-vesicle binding, primary screen, mouse 2C CD8+ T cells, flow cytometry; hit rate 0.068% among 330,000; 2C CD8+ T cell-vesicle binding; active compounds read low; AID 2052, 2009; response (vesicle binding), % at 7 µM;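 active means response, share of CD8 T cells binding vesicles, and their 90th percentile fluorescence all below set limits, cut at about 80% in these data, passing the limit was not always enough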;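 further: values below 100% mean blocked vesicle binding to the CD8+ T cells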
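material = purified 2C TCR transgenic mouse naive CD8+ T cells | controls = Unloaded micro-vesicles (low), QL9 vesicles with 0.7% DMSO (high) | detection = cytometric PE anti-B7-1 and Alexa647 anti-CD8 signals after 1% paraformaldehyde fixation | incubation = binding step 1.5 h, 37 °C, antibody labelling 20 min, ice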
GRK2 inh: compounds blocking aptamer binding on GRK2 – biochemical, human GRK2, bead flow cytometry, HTS, primary screen; Beta-adrenergic receptor kinase 1 (Homo sapiens), P25098; hit rate 0.59% among 330,000; FAM-aptamer displacement from GRK2; inhibition of aptamer binding, % at 10 µM;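 active means inhibition of aptamer binding above 40%, roughly 3 SD of noise, on plates passing a quality check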;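 further: median bead fluorescence of bound FAM aptamer so fluorescent compounds give negative values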
CaV13 ICDI inh: Primary screen for inhibitors of IQ motif and Ca2+-dependent inactivation inhibitor domain binding in CACNA1D, Förster resonance energy transfer in living cells, … | hit rate 0.098% among 340,000 | inhibition, % at 12.3 µM | HEK cells, CFP/YFP FRET ICDI-IQ, plate reader, 10 min; percent FRET-ratio fall versus neutral wells;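 active means mean replicate inhibition of at least 30% and at least 1% of replicates passing that level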
procasp3 activ: activators of human procaspase-3 D3A mutant, primary screen, biochemical, absorbance, PC-3 D3A mutant, single concentration; recombinant procaspase-3 D3A, Ac-DEVD-pNA absorbance 405 nm; Caspase-3 (Homo sapiens), P42574; activation, % at 8.5 µM; hit rate 0.11% among 330,000;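 active means activation above the mean of all tested compounds plus 3 SD, cut at about 21% in these data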
Target sequence (P42574 whole entry D9A/D28A/D175A): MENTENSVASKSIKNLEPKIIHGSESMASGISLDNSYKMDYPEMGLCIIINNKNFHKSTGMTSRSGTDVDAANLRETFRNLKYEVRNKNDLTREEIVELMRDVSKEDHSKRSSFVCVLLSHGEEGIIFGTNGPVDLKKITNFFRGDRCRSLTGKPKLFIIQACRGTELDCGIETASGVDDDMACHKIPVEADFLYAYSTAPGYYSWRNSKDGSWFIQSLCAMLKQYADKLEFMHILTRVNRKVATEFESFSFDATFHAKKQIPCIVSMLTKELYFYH
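material = Procaspase-3 D3A mutant | probe or stimulus = Ac-DEVD-pNA | compound = single dose, 8.5 µM nominal compound, 0.8% DMSO | timing = 1 h preincubation, 2 h reaction | measured by = 405 nm absorbance of p-nitroaniline, reads at 0 and 120 min | benchmarks = DMSO-only low control, 5 µM PC-3 D3A high control | repeats = singlicate, each compound tested once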
procasp7 counter: procaspase-7 activators, primary screen, counter-screen for procaspase-3 activator project, biochemical, absorbance, HTS, human. AID 463210, 2010. recombinant procaspase-7, Ac-DEVD-pNA absorbance 405 nm; D23A/D198A/D206A triple mutant, cannot self-cleave; scale: DMSO 0, 5 µM enzyme 100. hit rate 0.093% among 330,000. activation, % at 8.5 µM. Caspase-7 (Homo sapiens), P55210;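 active means percent activation above the screen-wide mean plus 3 SD, cut at about 25% in these data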
Target sequence (P55210 whole entry D23A/D198A/D206A): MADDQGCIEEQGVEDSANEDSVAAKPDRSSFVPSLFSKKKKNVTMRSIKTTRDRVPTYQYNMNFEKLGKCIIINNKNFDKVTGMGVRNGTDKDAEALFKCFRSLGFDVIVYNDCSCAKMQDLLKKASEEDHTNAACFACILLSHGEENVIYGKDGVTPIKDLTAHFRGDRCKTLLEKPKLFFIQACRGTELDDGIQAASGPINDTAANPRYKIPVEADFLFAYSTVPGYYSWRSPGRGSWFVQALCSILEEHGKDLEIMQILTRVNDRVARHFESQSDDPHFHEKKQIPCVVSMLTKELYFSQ
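Assay system – Uncleavable procaspase-7 mutant enzyme · Quantity – 2 µM procaspase-7 mutant as dispensed · Times – 1 h preincubation, 2 h reaction · Dosing – single nominal 8.5 µM compound dose, 0.8% DMSO final · Buffer or medium – Zinc-free 50 mM HEPES buffer, pH 7.4, with NaCl and Triton X-100 · Detection – Epi-absorbance of released pNA at 405 nm, two timepoints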
aDG glyco act: activators of alpha-DG glycosylation, primary screen, uHTS, Pro5-aDG cells, AlphaScreen | hit rate 0.22% among 360,000 | activation, % at 10 µM | AID 624168, 2012 | alpha-DG glycosylation AlphaScreen (IIH6); 0% Pro5, 100% B10-LARGE cell signal;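 active means activation of at least 8% versus controls, or a plate z-score of at least 8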;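 further: Pro5 are CHO cells carrying HIG-tagged alpha-DG that lacks glycosylation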
GRK2 inh confirm: GRK2 aptamer-displacing inhibitors, retest, confirmation, biochemical, cherry pick 1, bead flow cytometry | hit rate 4% among 2,000 | AID 504451, 2011 | aptamer displacement, % at 10 µM | bead-bound GRK2, FAM-aptamer displacement | shares compounds with GRK2 inh;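 active means aptamer displacement above 40%, near three times the noise of non-fluorescent compounds, on plates passing quality checks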;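 further: negative values mostly reflect intrinsic compound fluorescence rather than true enhancement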
Aptamer quench SP: quenches fluorescent RNA aptamer, GRK2 hit artifact. shares compounds with GRK2 inh. Carboxyfluorescein RNA aptamer on beads, flow cytometry quenching; active compounds read low. fluorescence response (% of DMSO), % at 10 µM. 2,000 tested, under 10 active;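 active means compounds that quench the bead-bound fluorescent RNA probe, cutting fluorescence to under half of the solvent control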;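 further: counterscreen run without GRK2 so only probe quenching by compound is measured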
GRK2 confirm 2: GRK2 aptamer-displacing inhibitors, hit retest, confirmation, biochemical, cherry pick 2, bead flow cytometry | inhibition of aptamer binding, % at 10 µM | AID 504782, 2011 | shares compounds with GRK2 inh | bead-bound GRK2, FAM-aptamer displacement | 360 tested, under 10 active;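 active means inhibition of aptamer binding above 40%, about triple the noise seen with nonglowing compounds, on plates passing quality control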;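 further: negative values mostly come from compounds that fluoresce themselves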
FAM quench CP2: quenches fluorescent RNA aptamer, GRK2 hit artifact. shares compounds with GRK2 inh. carboxyfluorescein RNA aptamer beads, flow cytometry quenching; active compounds read low. fluorescence response vs DMSO, % at 10 µM. 360 tested, under 10 active. AID 588494;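 active means response vs DMSO under 50%, meaning signal dropped by over half, treated as fluorescence quencher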;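 further: labelled aptamer on streptavidin beads without GRK2 as a quench counter-screen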
Large screens that a line does not name were inactive (follow-up assays come after a bar, where shown).

CCC1CCC2(CC1)NC(=O)N(CC(=O)c1c(C)[nH]c3ccccc13)C2=O (stereo not drawn)	none
CCCCNC(=O)c1ccc(CS(=O)(=O)c2cccc(C(F)(F)F)c2)o1	none
CCOC(=O)c1c(C)n2c3c(cc(C)cc13)CCC2	GRK2 inh 86 | GRK2 inh confirm inactive | Aptamer quench SP inactive
O=C(NCc1ccc(F)cc1)C1CCCN(S(=O)(=O)c2ccc(-n3cnnn3)cc2)C1 (stereo not drawn)	none | GRK2 inh confirm inactive | Aptamer quench SP inactive
Cc1sc2nc(CSCC(=O)N(CCC#N)c3ccccc3)[nH]c(=O)c2c1C	none
CC1CN(S(=O)(=O)c2cccc(C(=O)OCCOc3ccccc3)c2)CC(C)O1 (stereo not drawn)	none
C=CCSC1=C(C#N)C(c2ccccc2OCC)CC(=O)N1 (stereo not drawn)	none (no result: CaV13 ICDI inh) | GRK2 inh confirm inactive | Aptamer quench SP inactive
COc1ccc(-c2ccc3c(n2)CCCN3S(=O)(=O)c2ccc(C(F)(F)F)cc2)cc1	none (no result: T cell modulator, GRK2 inh, procasp3 activ, procasp7 counter, aDG glyco act)
COC(=O)C1=C(C)N(C)C(=NCc2ccc3c(c2)OCO3)NC1c1ccccc1 (stereo not drawn)	none (no result: T cell modulator, GRK2 inh, procasp3 activ, procasp7 counter, aDG glyco act)
O=C(CCCOc1ccccc1)Nc1ccc(Cl)c(S(=O)(=O)N2CCOCC2)c1	none
Cc1noc(C)c1COc1cccc(C(=O)Nc2ccccc2)c1	none
COc1cc(Cl)c([C@@H]2C[C@H]3CN(c4ccccc4)C(=O)[C@]34CCCN24)cc1OC	GRK2 inh 70 | GRK2 inh confirm inactive | Aptamer quench SP inactive
COc1ccc2c(c1)C(=O)N(c1ccc(C)cc1C)C(=O)C2(C)C	none
Cc1ccc(NC(=O)CCCOc2ccccc2)cc1S(=O)(=O)N1CCOCC1	GRK2 inh 75 | GRK2 inh confirm inactive | Aptamer quench SP inactive
O=Nc1c(O)c2ccccc2c2ccccc12	none
N=C1/C(=C/c2ccco2)C(=O)N=C2SC(CC(=O)N3CCCC3)=NN12	GRK2 inh 46 | GRK2 inh confirm inactive | Aptamer quench SP inactive
COc1cc2nc(CN3CCN(C(C)=O)CC3)[nH]c(=O)c2cc1OC	none
C=CCn1c(SCC(=O)Nc2cc(C)on2)nnc1-c1ccncc1	none (no result: T cell modulator, GRK2 inh, procasp3 activ, procasp7 counter)
CN(Cc1ccccc1)C(=O)CCS(=O)(=O)c1ccc2c(c1)NC(=O)CS2	none (no result: CaV13 ICDI inh) | GRK2 confirm 2 inactive | FAM quench CP2 inactive
O=C(Nc1ccccc1Cc1ccccc1)c1oc2ccccc2c1COc1ccccc1	none
COC(=O)c1ccc(C2c3[nH]c4ccccc4c3C[C@H]3C(=O)N(C4CCN(Cc5ccccc5)CC4)CC(=O)N23)cc1 (stereo partly drawn)	none
COc1ccc(-c2nc(CS(=O)(=O)CC(=O)NCc3ccc4c(c3)OCO4)c(C)o2)cc1	none
Cc1ccc(N2NC(=O)/C(=C/c3ccc(-c4ccc(Cl)c(C(=O)O)c4)o3)C2=O)cc1	none
